ChEMBL document CHEMBL1125062, “Structure-activity relationships for the carboxy-terminus truncated analogues of angiotension II, a new class of angiotensin II antagonists” (J Med Chem, 1990)
Where a SMILES comes first, the peptide text is derived from it. [ ]: non-standard residue; d: D form. Sar = CNCC(=O)O

How the values were obtained:
[1] = species: Oryctolagus cuniculus; experiment: In vitro myotropic property on the isolated rabbit aorta, expressed as pA2; type: functional; settings: read-out: pA2 (converted)
Summary of the method: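 Aortic rings from male New Zealand white rabbits (2-2.5 kg) equilibrated 1 h, then set at ~1 g passive tension. Paired rings were used: one received cumulative AII, the other AII with the peptide added 5 min before. AII was given at 30-min intervals with Krebs washes. Responses were taken as % of control maximal contraction, and pA2 was derived by Schild analysis.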

[2] = test system: Rattus norvegicus; experiment: Variation in mean arterial pressure after 10 min of antagonist infusion at a dose of 10 ug/kg
[3] = test system: Rattus norvegicus; experiment: Variation of MAP induced bolus injection of 100 ug/kg of compound during infusion in rat reported as % of control (100) at a dose of 10 ug/kg; type: functional
Summary of the method: (§1)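 Same ganglion-blocked, Inactin-anaesthetized rat preparation, with MAP recorded via femoral artery catheter. Antagonist was infused iv for 20 min at 10, 30, 60 or 100 µg/kg per min before AII 30 ng/kg iv bolus challenge. After infusion stopped, AII was repeated at 5-10-min intervals for 1 h. The pressor response was expressed as % of control at 5-60 min, mean ± SEM, n = 2-6.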

[4] = test system: Rattus norvegicus; experiment: Percentage of pressor response to antagonize the effect of bolus injection of compound at a dose of 30 ug/kg per min in rat; type: functional
[5] = test system: Rattus norvegicus; experiment: In vivo activity to antagonize the effect of bolus injection of compound at 30 ug/kg in rat; type: functional; settings: in the assay text read “angiotensin II at 30 ng/kg” for “compound at 30 ug/kg”
Summary of the method: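 Male Sprague-Dawley rats (240-400 g) under Inactin (100 mg/kg ip), ganglion-blocked with mecamylamine 3 mg/kg iv and atropine ip. AII 30 ng/kg iv bolus was given four times at 10-min intervals as baseline. Peptide was infused iv for 20 min, then AII was rechallenged. Endpoint was the smallest infusion dose (µg/kg per min) fully blocking the bolus, with time to ~50% recovery after infusion stopped.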

[6] = test system: Rattus norvegicus; experiment: Drinking water response evaluated in conscious rat at a dose of 500 pmol icv; type: functional
Summary of the method: (§2)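 Conscious Sprague–Dawley rats given AII 100 pmol icv to induce water drinking. Test peptide was given icv at 500 or 2500 pmol, and the drinking response was recorded.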

[7] = test system: Rattus norvegicus; experiment: Drinking water response evaluated in conscious rat at a dose of 2500 pmol icv; type: functional; summary of the method: as §2
[8] = test system: Rattus norvegicus; experiment: Variation of MAP induced bolus injection of 60 ug/kg of compound during infusion in rat reported as % of control (100) at a dose of 10 ug/kg; type: functional; summary of the method: as §1
[9] = test system: Rattus norvegicus; experiment: Percentage of pressor response to antagonize the effect of bolus injection of compound at a dose of 30 ug/kg/min in rat; type: functional
[10] = test system: Rattus norvegicus; experiment: Variation in mean arterial pressure after 60 min of antagonist infusion at a dose of 10 ug/kg
[11] = test system: Rattus norvegicus; experiment: Variation in mean arterial pressure after 40 min of antagonist infusion at a dose of 10 ug/kg
[12] = test system: Rattus norvegicus; experiment: Variation in mean arterial pressure after 20 min of antagonist infusion at a dose of 10 ug/kg
[13] = test system: Rattus norvegicus; experiment: Variation in mean arterial pressure after 5 min of antagonist infusion at a dose of 10 ug/kg
[14] = test system: Rattus norvegicus; experiment: In vivo activity to antagonize the effect of bolus injection of angiotensin II at 30 ng/kg in rat
[15] = test system: Rattus norvegicus; experiment: as above; remark: listed apart in the source
[16] = species: Rattus norvegicus; experiment: In vitro myotropic property in rat isolated uterus, expressed as pA2; type: functional; settings: read-out: pA2 (converted)
[17] = species: Rattus norvegicus; experiment: In vitro myotropic property in rat stomach, expressed as pA2; type: functional; settings: read-out: pA2 (converted)
[18] = test system: Rattus norvegicus; experiment: Variation of MAP induced bolus injection of 30 ng/kg of compound during infusion in rat reported as % of control (100) at a dose of 30 ug/kg; type: functional; settings: in the assay text read “10 ug/kg” for “30 ug/kg”; summary of the method: as §1
[19] = test system: Rattus norvegicus; experiment: Variation in mean arterial pressure after 40 min of antagonist infusion at a dose of 30 ug/kg
[20] = test system: Rattus norvegicus; experiment: Variation in mean arterial pressure after 5 min of antagonist infusion at a dose of 10 ug/kg; remark: listed apart in the source
[21] = test system: Rattus norvegicus; experiment: Variation in mean arterial pressure after 20 min of antagonist infusion at a dose of 10 ug/kg; remark: listed apart in the source
[22] = test system: Rattus norvegicus; experiment: Variation in mean arterial pressure after 40 min of antagonist infusion at a dose of 10 ug/kg; remark: listed apart in the source
[23] = test system: Rattus norvegicus; experiment: Variation in mean arterial pressure after 10 min of antagonist infusion at a dose of 10 ug/kg; remark: listed apart in the source
[24] = test system: Rattus norvegicus; experiment: Variation in mean arterial pressure after 60 min of antagonist infusion at a dose of 10 ug/kg; remark: listed apart in the source

**Q.** `CC[C@H](C)[C@H](NC(=O)[C@H](Cc1ccc(O)cc1)NC(=O)[C@@H](NC(=O)[C@H](CCCN=C(N)N)NC(=O)CNC)C(C)C)C(=O)N[C@@H](Cc1c[nH]cn1)C(=O)N1CCC[C@H]1C(=O)O` [listing 1 of 2 here] was tested. Which Kb [1] did it give?
**A.** 31.6 nM

**Q.** Which results are given for `CC[C@H](C)[C@H](NC(=O)[C@H](Cc1ccc(O)cc1)NC(=O)[C@@H](NC(=O)[C@H](CCCN=C(N)N)NC(=O)CNC)C(C)C)C(=O)N[C@@H](Cc1c[nH]cn1)C(=O)N1CCC[C@H]1C(=O)O` [listing 2 of 2 here]?
**A.** Pressor response, % of control [2]: 36%; Control [3]: 9%; Agonist activity [4]: 45%; Antagonist activity [5]: >100 µg/min/kg

**Q.** With `CC[C@H](C)[C@H](NC(=O)[C@H](Cc1ccc(O)cc1)NC(=O)[C@@H](NC(=O)[C@H](CCCN=C(N)N)NC(=O)CNC)C(C)C)C(=O)N[C@@H](Cc1c[nH]cn1)C(=O)N1CCC[C@H]1C(N)=O` [listing 1 of 2 here] as the compound, how does the Kb [1] read?
**A.** 25.1 nM

**Q.** For `CC[C@H](C)[C@H](NC(=O)[C@H](Cc1ccc(O)cc1)NC(=O)[C@@H](NC(=O)[C@H](CCCN=C(N)N)NC(=O)CNC)C(C)C)C(=O)N[C@@H](Cc1c[nH]cn1)C(=O)N1CCC[C@H]1C(N)=O` [listing 2 of 2 here], which Water intake [6] is on record?
**A.** 10 ml 20min-1

**Q.** And the Water intake [7]?
**A.** 10.8 ml 20min-1

**Q.** What about the Control [8] of the same compound?
**A.** 6%

**Q.** And the Antagonist activity [5]?
**A.** 60 µg/min/kg

**Q.** And the Agonist activity [9]?
**A.** 60%

**Q.** `CC[C@H](C)[C@H](NC(=O)[C@H](Cc1ccc(OC)cc1)NC(=O)[C@@H](NC(=O)[C@H](CCCN=C(N)N)NC(=O)CNC)C(C)C)C(=O)N[C@@H](Cc1c[nH]cn1)C(=O)N1CCC[C@H]1C(N)=O` [listing 1 of 2 here] was tested. Which Kb [1] did it give?
**A.** 20 nM

**Q.** Which results are given for `CC[C@H](C)[C@H](NC(=O)[C@H](Cc1ccc(OC)cc1)NC(=O)[C@@H](NC(=O)[C@H](CCCN=C(N)N)NC(=O)CNC)C(C)C)C(=O)N[C@@H](Cc1c[nH]cn1)C(=O)N1CCC[C@H]1C(N)=O` [listing 2 of 2 here]?
**A.** Pressor response, % of control [2]: 86%; Control [3]: 19%; Antagonist activity [5]: >100 µg/min/kg; MAP [10]: 100%; Pressor response, % of control [11]: 91%; Agonist activity [9]: 65%; Pressor response, % of control [12]: 89%; MAP [13]: 70%

**Q.** `CC[C@H](C)[C@H](NC(=O)[C@H](Cc1ccc(O)cc1)NC(=O)[C@@H](NC(=O)[C@H](CCCN=C(N)N)NC(=O)[C@@H](N)CC(=O)O)C(C)C)C(=O)N[C@@H](Cc1c[nH]cn1)C(=O)N1CCC[C@@H]1C(=O)O` was tested. Which Kb [1] did it give?
**A.** > 1000 nM

**Q.** And the Water intake [6]?
**A.** 6.1 ml 20min-1

**Q.** What about the Antagonist activity [14] of the same compound?
**A.** >300 µg/min/kg

**Q.** With `CC[C@H](C)[C@H](NC(=O)[C@H](Cc1ccc(OC)cc1)NC(=O)[C@@H](NC(=O)[C@H](CCCN=C(N)N)NC(=O)CNC)C(C)C)C(=O)N[C@@H](Cc1c[nH]cn1)C(=O)N1CCC[C@H]1C(=O)N[C@@H](Cc1ccccc1)C(=O)O` as the compound, how does the Water intake [6] read?
**A.** 3.1 ml 20min-1

**Q.** What about the Agonist activity [4] of the same compound?
**A.** 60%

**Q.** And the Antagonist activity [15]?
**A.** 30 µg/min/kg

**Q.** And the Kb [16]?
**A.** 25.1 nM

**Q.** `CNCC(=O)N[C@@H](CCCN=C(N)N)C(=O)N[C@H](C(=O)N[C@@H](Cc1ccc(O)cc1)C(=O)N[C@H](C(=O)N[C@@H](Cc1c[nH]cn1)C(=O)N1CCC[C@H]1C(=O)N[C@@H](C)C(=O)O)C(C)C)C(C)C` [listing 1 of 2 here] was tested. Which Kb [17] did it give?
**A.** 5.01 nM

**Q.** What does the source list for `CNCC(=O)N[C@@H](CCCN=C(N)N)C(=O)N[C@H](C(=O)N[C@@H](Cc1ccc(O)cc1)C(=O)N[C@H](C(=O)N[C@@H](Cc1c[nH]cn1)C(=O)N1CCC[C@H]1C(=O)N[C@@H](C)C(=O)O)C(C)C)C(C)C` [listing 2 of 2 here]?
**A.** Pressor response, % of control [2]: 50%; Control ([3]; in the assay text read “30 ng/kg of angiotensin II” for “100 ug/kg of compound”): 0%; Control [18]: 0%; Pressor response, % of control [19]: 96%; Antagonist activity [5]: 10 µg/min/kg; MAP [10]: 94%; Pressor response, % of control [11]: 96%; Pressor response, % of control [12]: 78%; MAP [13]: 29%

**Q.** Which Kb [1] does the source give for `CC[C@H](C)[C@H](NC(=O)[C@H](Cc1ccc(O)cc1)NC(=O)[C@@H](NC(=O)[C@H](CCCN=C(N)N)NC(=O)[C@@H](N)CC(=O)O)C(C)C)C(=O)N[C@@H](Cc1c[nH]cn1)C(=O)N(C)CC(N)=O` (H-DRVYIH[Sar]-NH2) here?
**A.** > 1000 nM

**Q.** `CC[C@H](C)[C@H](NC(=O)[C@H](Cc1ccc(O)cc1)NC(=O)[C@@H](NC(=O)[C@H](CCCN=C(N)N)NC(=O)CNC)C(C)C)C(=O)N[C@@H](Cc1c[nH]cn1)C(N)=O` (H-[Sar]RVYIH-NH2) was tested. Which Kb [1] did it give?
**A.** > 1000 nM

**Q.** With `CC[C@H](C)[C@H](NC(=O)[C@H](Cc1ccc(O)cc1)NC(=O)[C@@H](NC(=O)[C@H](CCCN=C(N)N)NC(=O)CNC)C(C)C)C(=O)N[C@@H](Cc1c[nH]cn1)C(=O)N(C)C` (H-[Sar]RVYIH-NMe2) [listing 1 of 2 here] as the compound, how does the Kb [1] read?
**A.** 89.1 nM

**Q.** With `CC[C@H](C)[C@H](NC(=O)[C@H](Cc1ccc(O)cc1)NC(=O)[C@@H](NC(=O)[C@H](CCCN=C(N)N)NC(=O)CNC)C(C)C)C(=O)N[C@@H](Cc1c[nH]cn1)C(=O)N(C)C` (H-[Sar]RVYIH-NMe2) [listing 2 of 2 here] as the compound, how does the Control [3] read?
**A.** 5%

**Q.** And the Pressor response, % of control [20]?
**A.** 10%

**Q.** And the Agonist activity [4]?
**A.** 50%

**Q.** And the Antagonist activity [5]?
**A.** 100 µg/min/kg

**Q.** What about the Pressor response, % of control [21] of the same compound?
**A.** 28%

**Q.** What about the Pressor response, % of control [22] of the same compound?
**A.** 67%

**Q.** And the Pressor response, % of control [23]?
**A.** 13%

**Q.** What about the MAP [24] of the same compound?
**A.** 82%

**Q.** For `CC[C@H](C)[C@H](NC(=O)[C@H](Cc1ccc(O)cc1)NC(=O)[C@@H](NC(=O)[C@H](CCCN=C(N)N)NC(=O)CNC)C(C)C)C(=O)N[C@@H](Cc1c[nH]cn1)C(=O)NCC(N)=O` (H-[Sar]RVYIHG-NH2), which Kb [1] is on record?
**A.** > 1000 nM

**Q.** How did the Kb [1] turn out when `CC[C@H](C)[C@H](NC(=O)[C@H](Cc1ccc(O)cc1)NC(=O)[C@@H](NC(=O)[C@H](CCCN=C(N)N)NC(=O)CNC)C(C)C)C(=O)N[C@@H](Cc1c[nH]cn1)C(=O)N(C)CC(N)=O` (H-[Sar]RVYIH[Sar]-NH2) was run?
**A.** > 1000 nM

**Q.** For H-DRVYIH-NH2, which Kb [1] is on record?
**A.** > 1000 nM
